Results reported in ChEMBL document CHEMBL1121879, “In vitro activity of 2-alkyl-3-hydroxy-1,4-naphthoquinones against Theileria parva” (1981).
Converted amounts (≈) assume the structure as drawn.

Test system: Theileria parva
Assay: In vitro concentration required to reduce the proportion of schizont infected cells in the culture to 50% of that of untreated control in the 48 hr incubation period
Format: functional
Conditions: read-out: ED50 (the source's name)
Procedure, shortened: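 T. parva-infected cell cultures were exposed to fourfold serial dilutions of each drug for 48 h, and the proportion of schizont-infected cells was compared with untreated controls. ED50 was expressed in mg/L, with at least two tests per compound.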

| Structure (SMILES) | EC50 [µg/mL] |
| --- | --- |
| O=C1C(=O)c2ccccc2C(O)=C1NC(=O)C1CCCCC1 | > 10 |
| NC1=C(CC2CCCCC2)C(=O)c2ccccc2C1=O | > 10 |
| O=C1C(Cl)=C(CC2CCCCC2)C(=O)c2ccccc21 | > 10 |
| O=C1C(=O)c2ccccc2C(O)=C1C1CC2CCC1C2 (centres undefined) | 0.06 (≈ 0.224 µM) |
| O=C1C(=O)c2ccccc2C(O)=C1CC1CCCCC1 | 0.03 (≈ 0.111 µM) |
| CC(=O)OC1=C(CC2CCCCC2)C(=O)c2ccccc2C1=O | 1 (≈ 3.2 µM) |
| O=C1C(=O)c2ccccc2C(O)=C1SC1CCCCC1 | 6.5 (≈ 22.5 µM) |
| O=C1C(=O)c2ccccc2C(O)=C1CSC1CCCCC1 | > 10 |
| O=C1C(=O)c2ccccc2C(O)=C1C1CCCCCCC1 | 0.007 (≈ 0.0246 µM) |
| COc1ccc2c(c1)C(=O)C(C1CCCCCC1)=C(O)C2=O | > 10 |
| O=C1C(=O)c2ccccc2C(O)=C1C1CCCCCCCCCCC1 | 0.09 (≈ 0.264 µM) |
| O=C1C(O)=C(C2CCC(C3CCCCC3)CC2)C(=O)c2ccccc21 (centres undefined) | 0.006 (≈ 0.0177 µM) |
| O=C1C(=O)c2ccccc2C(O)=C1C1CCCOC1 (centres undefined) | 6.8 (≈ 26.3 µM) |
| O=C1C(=O)c2ccccc2C(O)=C1C1CCC1 | 10 (≈ 43.8 µM) |
| O=C1C(=O)c2ccccc2C(O)=C1C1CCCC1 | 3.7 (≈ 15.3 µM) |
| O=C1C(=O)c2ccccc2C(O)=C1C1CCCCCC1 | 0.01 (≈ 0.037 µM) |

The remaining lines, values ahead:

| EC50 [µg/mL] | Structure (SMILES) |
| --- | --- |
| 0.01 (≈ 0.0242 µM) | CCCCCCCCCCCCCCCCCC1=C(O)C(=O)c2ccccc2C1=O |
| 0.06 (≈ 0.192 µM) | O=C1C(=O)c2ccccc2C(O)=C1CCCCC1CCCCC1 |
| 0.08 (≈ 0.281 µM) | O=C1C(=O)c2ccccc2C(O)=C1CCC1CCCCC1 |
| 0.006 (≈ 0.0162 µM) | CCCCCCCCCCCCCCC1=C(O)C(=O)c2ccccc2C1=O |
| 0.05 (≈ 0.146 µM) | CCCCCCCCCCCCC1=C(O)C(=O)c2ccccc2C1=O |
| 10 (≈ 46.7 µM) | O=C1C(=O)c2ccccc2C(O)=C1C1CC1 |
| 1.5 (≈ 5.9 µM) | O=C1C(O)=C(C2C=CCCC2)C(=O)c2ccccc21 (centres undefined) |
| 0.006 (≈ 0.0168 µM) | CCCCCCCCCCCCCC1=C(O)C(=O)c2ccccc2C1=O |
| 10 (≈ 20.6 µM) | O=C1C(O)=C(CCCCCCCCCCC2=C(O)C(=O)c3ccccc3C2=O)C(=O)c2ccccc21 |
| > 10 | O=C1C(=O)c2ccccc2C(O)=C1c1ccccc1 |
| 0.06 (≈ 0.201 µM) | O=C1C(=O)c2ccccc2C(O)=C1CCCC1CCCCC1 |
| 0.01 (≈ 0.0251 µM) | CCCCCCCCCCCCCCCCC1=C(O)C(=O)c2ccccc2C1=O |
| 0.05 (≈ 0.141 µM) | O=C1C(=O)c2ccccc2C(O)=C1CCCCCCCC1CCCCC1 |
| 0.01 (≈ 0.026 µM) | CCCCCCCCCCCCCCCC1=C(O)C(=O)c2ccccc2C1=O |
| > 10 | O=C1C(O)=C(CCCCCC2=C(O)C(=O)c3ccccc3C2=O)C(=O)c2ccccc21 |
| > 10 | O=C1C(O)=C(NCC2CCCCC2)C(=O)c2ccccc21 |
| 1 (≈ 2.18 µM) | O=C1C(O)=C(CCCCCCCCC2=C(O)C(=O)c3ccccc3C2=O)C(=O)c2ccccc21 |
| 0.03 (≈ 0.0919 µM) | O=C1C(=O)c2ccccc2C(O)=C1CCCCCC1CCCCC1 |
| 0.13 (≈ 0.433 µM) | CCCCCCCCCC1=C(O)C(=O)c2ccccc2C1=O |
| > 10 | O=C1C(O)=C(CCCCCCC2=C(O)C(=O)c3ccccc3C2=O)C(=O)c2ccccc21 |
| 1 (≈ 4.09 µM) | CCCCCC1=C(O)C(=O)c2ccccc2C1=O |
| 0.06 (≈ 0.163 µM) | O=C1C(O)=C(CCCCCCCCC2CCCCC2)C(=O)c2ccccc21 [MENOCTONE] |
| 0.006 (≈ 0.0234 µM) | O=C1C(O)=C(C2CCCCC2)C(=O)c2ccccc21 [PARVAQUONE] |
